Assay outcomes: PubChem BioAssay, Broad Institute
An excerpt weighted towards active compounds, which were near 2.6% of everything screened.
miR-122 sensor = miR-122 Renilla sensor signal increase in Huh7, primary screen, miR-122 inhibitor project, cell-based, single point, plate reader. Huh7 miR-122 Renilla luciferase sensor, 48 h; neutral wells = 0, positive control = 100. activation (reporter increase), % at 12.5 µM. actives 0.3% (n = 340,000);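 active = mean replicate activation score at least 90 and every replicate individually at or above 90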;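 note: higher luciferase means less miR-122 activity so hits act as miR-122 inhibitors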
S100A4 inh HTS = inhibitors of S100A4-myosin IIA peptide binding, primary screen, biochemical, fluorescence polarization, TAMRA-MyoIIA peptide | actives 0.14% (n = 360,000) | Protein S100-A4 (Homo sapiens), P26447 | inhibition, % at 10.7 µM;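 active = mean inhibition of at least 70% across replicates, with every replicate also reaching that level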
Target sequence (P26447 whole entry, looked up): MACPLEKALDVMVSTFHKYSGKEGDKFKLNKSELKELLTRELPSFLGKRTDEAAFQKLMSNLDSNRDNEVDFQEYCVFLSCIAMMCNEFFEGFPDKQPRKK
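System – human S100A4 monomer protein, biochemical binding assay · Buffer or medium – Calcium-containing HEPES buffer, pH 7.2 · Timing – 5 min between mix addition and reading · Also added – TAMRA-labelled myosin IIA heavy-chain peptide probe, 5 nM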
Env fusion inh = inhibitors of HIV-1 Env-driven cell-cell fusion, primary screen, HeLa-JRFL effector, CEM21 target cells, luciferase; actives 1.1% (n = 360,000); inhibition, % at 12.3 µM;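 active = mean replicate inhibition score of at least 50 and every replicate individually at or above 50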
FN deposition inh = inhibitors of fibronectin matrix deposition, primary screen, AH1F cells, Alexa488-fibronectin fluorescence, plate reader | inhibition, % at 12.6 µM | actives 0.086% (n = 350,000) | AH1F fibroblasts, overnight;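 active = mean inhibition across replicates of 30% or more, regardless of how many single replicates reach that level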
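Material: AH1F fibroblast monolayer depositing Alexa488-labelled fibronectin into matrix / Amount: 10000 AH1F cells per well / Signal: fluorescence 485/525 nm / Medium: DMEM, 2% serum / Compound: single dose, pinned / Incubation: 1 h cell adhesion before compound, then overnight fibronectin incubation / Reagent: Alexa488-FN, 24 nM final / Read-out: inhibition of fibronectin deposition signal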
rRNA inh HTS = reduced GFP signal of wild-type E. coli, primary screen, bacterial rRNA inhibitor project, GFP/RFP fluorescence, OD600, single point | AID 720706, 2013 | actives 1.6% (n = 350,000) | E. coli WT GFP vs humanized-ribosome RFP mutants, 24 h; active compounds read low; DMSO median 0, no signal -100 | GFP signal change (wild-type ribosome), % (test concentration not listed);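 active = significant combined selectivity score with lowered wild-type GFP, culture density cut under 30%, mutant RFP and density less affected; inactive = any of these conditions unmet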
Vif imaging = HIV Vif self-association inhibitors, primary screen, imaging, HEK293T, single point | HEK293T cells, Vif self-association by quenched fluorescence, 24 h | inhibition, % at 7.49 µM | actives 0.35% (n = 340,000); in the data active = inhibition above about 50%, passing the limit was not always enough
Large screens that a line does not name were inactive; ! = a repeat was not active; [ ] = another dose, or the depositor's remark.

Cc1nnc2ccc(-c3ccc(NS(=O)(=O)c4ccccc4[N+](=O)[O-])cc3)nn12	Vif imaging 76
CN(C)CC#Cc1ccc([C@@H]2[C@@H](CO)N3C(=O)CN(C(=O)Cc4cccnc4)C[C@@H]23)cc1	none (no result: miR-122 sensor, Env fusion inh, FN deposition inh, Vif imaging)
CN1CCN(C(=O)C[C@@H]2CC[C@@H]3[C@@H](COc4ccc(NC(=O)C5CC5)cc4C(=O)N3C)O2)CC1	none (no result: Vif imaging)
C[C@H](CO)N1C[C@H](C)[C@H](CN(C)C)Oc2cc(C3=CCCC3)ccc2S1(=O)=O	S100A4 inh HTS 98 (no result: Vif imaging)
O=C(CCCN1C(=O)C(c2ccccc2)Oc2cccnc21)Nc1cccc(F)c1 (stereo not given)	rRNA inh HTS -27
COc1ccc(S(=O)(=O)Nc2ccc(-c3ccc4nnc(C)n4n3)cc2)c(OC)c1	miR-122 sensor 92 (no result: Env fusion inh)
OC[C@@H]1CC[C@@H]2O[C@H](CCc3ccc(-c4ccccc4)cc3)[C@H](n3cc(-c4ccccc4)nn3)C[C@@H]2O1	none (no result: miR-122 sensor, Env fusion inh, FN deposition inh, rRNA inh HTS, Vif imaging)
COc1ccccc1NS(=O)(=O)c1cc(NC(=O)CCNC(C)=O)ccc1C	none
S=C(NCc1cccs1)Nc1cccc(Cl)c1	miR-122 sensor 220 (no result: Env fusion inh, FN deposition inh)
C[C@@H]1CN([C@@H](C)CO)C(=O)c2cccc(NS(=O)(=O)c3ccccc3)c2O[C@H]1CN(C)S(=O)(=O)c1cccs1	none (no result: FN deposition inh, Vif imaging)
O=C(C[C@H]1CC[C@H]2[C@@H](COC[C@@H](O)CN2Cc2cc(F)ccc2F)O1)N[C@@H]1CCN(Cc2ccccc2)C1	none (no result: Vif imaging)
O=C(CNC(=O)c1cccs1)OCc1ccc(Br)cc1	rRNA inh HTS -26 (no result: Env fusion inh)
COc1ccccc1Nc1nnc(C)c(=O)[nH]1	Vif imaging 73 (no result: S100A4 inh HTS, rRNA inh HTS)
CC(C)C#Cc1ccc2c(c1)O[C@@H](CN(C)C(=O)c1ccncc1)[C@@H](C)CN([C@@H](C)CO)S2(=O)=O	none (no result: Env fusion inh, FN deposition inh, Vif imaging)
COc1cc2c(cc1OC)CN(C(=O)c1cc(Cl)nc(Cl)c1)CC2	none
COc1ccc2c3c([nH]c2c1)[C@@H](CO)N(Cc1ccccc1F)CC31CCN(CC2CC2)CC1	none (no result: miR-122 sensor, Env fusion inh, Vif imaging)
COC(=O)c1cc(C(=O)c2ccc(C(C)(C)C)cc2)c[nH]1	FN deposition inh 43
C[C@@H]1CN([C@@H](C)CO)S(=O)(=O)c2ccc(-c3ccc(C(=O)N(C)C)cc3)cc2O[C@@H]1CN(C)C(=O)Nc1ccccc1F	none (no result: FN deposition inh, Vif imaging)
O=C([C@@H]1[C@@H](CO)[C@@H]2Cn3c(ccc(C4=CCCCC4)c3=O)[C@@H]2N1Cc1nccs1)N1CCCCC1	none (no result: Env fusion inh, FN deposition inh, Vif imaging)
CCCNC(=O)N1C[C@H](C)[C@@H](OC)CN(C)C(=O)c2cc(NC(=O)CC)ccc2OC[C@@H]1C	none (no result: miR-122 sensor, Env fusion inh, Vif imaging)
CO[C@H]1CN(C)C(=O)c2ccc(NC(=O)c3ccc(-c4ccccc4)cc3)cc2OC[C@H](C)NC[C@@H]1C	none (no result: miR-122 sensor, Env fusion inh, Vif imaging)
COc1ccc(OCC(=O)Nc2ccc(N3CCOCC3)c(Cl)c2)cc1	none (no result: S100A4 inh HTS, rRNA inh HTS)
CO[C@@H]1CN(C)C(=O)c2ccc(NS(=O)(=O)c3ccc(Oc4ccccc4)cc3)cc2OC[C@@H](C)NC[C@@H]1C	Env fusion inh 55.9[16.7 µM] (no result: miR-122 sensor, S100A4 inh HTS, Vif imaging)
O=[N+]([O-])c1ccc(-c2nc(C(Cl)Cl)c3ccccc3n2)cc1	Env fusion inh 74
O=C(N/N=C/C(Br)=C/c1ccccc1)C(O)c1ccccc1 (stereo not given)	rRNA inh HTS -27
C[C@H](CO)N1C[C@H](C)[C@@H](CN(C)CC2CCCC2)Oc2cc(C3=CCCCC3)ccc2S1(=O)=O	Env fusion inh 56[16.7 µM] (no result: FN deposition inh, Vif imaging)
Cc1ccnc(NC(=O)CCCOc2cc(=O)n(C)c3ccccc23)c1	miR-122 sensor 183!, Vif imaging 97
COC(=O)c1ccc(NS(=O)(=O)c2cc(C)ccc2OC)cc1	miR-122 sensor 150 (no result: S100A4 inh HTS, Env fusion inh, FN deposition inh, rRNA inh HTS)
CC(=O)N1[C@@H]2c3cccc(=O)n3C[C@@H]2[C@@H](CO)[C@@H]1C(=O)NCc1ccccc1	none (no result: miR-122 sensor, S100A4 inh HTS, Env fusion inh, FN deposition inh, Vif imaging)
CCOC(=O)C1(Cc2ccccc2)CCCN(Cc2ccccn2)C1 (stereo not given)	FN deposition inh 31
O=C(c1ccc(F)cc1F)N1CCCC(c2nc(-c3ccc(F)cc3)no2)C1 (stereo not given)	rRNA inh HTS -21
O=C(CSc1nc2ccccc2c(=O)n1-c1ccccc1)NCc1ccc2c(c1)OCO2	Env fusion inh 80 (no result: S100A4 inh HTS, rRNA inh HTS)
CC1=C(C(=O)OC2CCCC2)C(c2coc3ccccc3c2=O)C2=C(CC(C)(C)CC2=O)N1 (stereo not given)	rRNA inh HTS -22
CS(=O)(=O)N1CCc2cc(-c3csc(NC(=O)Cc4cccs4)n3)ccc21	Env fusion inh 76.1 (no result: S100A4 inh HTS, FN deposition inh, rRNA inh HTS)
CCn1c(=O)c(-c2cc(=O)[nH][nH]2)c(O)c2ccccc21	none
Nc1nonc1C(=O)NCCNCc1cc(Br)ccc1OCc1ccc(F)cc1	Env fusion inh 67.0 (no result: S100A4 inh HTS, rRNA inh HTS)
Oc1ccc(Cl)cc1C1=NNC(c2cccs2)C1 (stereo not given)	none
Nc1cccc2c(O)cccc12	rRNA inh HTS -28 (no result: miR-122 sensor)
CCOC(=O)c1c(N)sc(C(=O)Nc2ccccc2F)c1C	rRNA inh HTS -26
O=C(C[C@H]1C=C[C@@H](NC(=O)CN2CCOCC2)[C@H](CO)O1)NCCc1ccncc1	none (no result: miR-122 sensor, Env fusion inh, Vif imaging)
O=C(Nc1ccc(F)cc1F)c1cccc(C(=O)Nc2ccc(F)cc2F)n1	Env fusion inh 58 (no result: miR-122 sensor, FN deposition inh)
CC(C)(C)C(=O)N1CCN(c2ccc([N+](=O)[O-])c(NCC3CCCO3)c2)CC1 (stereo not given)	rRNA inh HTS -38
Cc1ccc(NC(=O)COc2ccccc2C#N)cc1S(=O)(=O)N1CCCCCC1	rRNA inh HTS -25
CC1(C)CC(=O)C=C(c2ccc(COC(=O)c3ccccc3)cc2)C1=O	rRNA inh HTS -19.8 (no result: FN deposition inh, Vif imaging)
CC1=NC(=O)C(N=Nc2cccc(C(=O)O)c2)N1c1ccccc1 (stereo not given)	rRNA inh HTS -30.8 (no result: Env fusion inh, FN deposition inh)
Cc1cc(C)cc(NC(=O)CCCN2C(=O)C(c3ccccc3)Oc3cccnc32)c1 (stereo not given)	none
COc1ccc(N2CCN(C(=O)c3ccccc3)CC2)c([N+](=O)[O-])c1	rRNA inh HTS -23
CC(=O)C1=C(C)N(Cc2ccc(F)cc2)C(=S)NC1c1cccc(Cl)c1 (stereo not given)	none (no result: miR-122 sensor, Vif imaging)
O=C(NCc1ccccc1)C1C(=O)Nc2ccccc2C(=O)N1Cc1ccccc1 (stereo not given)	none (no result: miR-122 sensor, Vif imaging)
